# Screens from PubChem BioAssay.
# The list is not random: actives were taken first. Their share in the collection is about 0.95%.
# G6PDH counter: counter-screen for G6PDH assay hits: L. mesenteroides G6PDH inhibition | Purified L. mesenteroides G6PDH, diaphorase/resazurin coupled fluorescence, 45 min | inhibition, % at 5 µM | hit rate 0.12% among 200,000 | AID 1020; in the data active = inhibition above about 50%
# HKDC1 inhibitor: HKDC1 (human) hexokinase inhibition; recombinant HKDC1, G6PDH/diaphorase resazurin coupled fluorescence; inhibition, % at 20 µM; hit rate 0.16% among 340,000;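 active = inhibition above about 35% when tested at 20 µM, limit read from the data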;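 note: plate controls were DMSO wells with enzyme for no effect and DMSO wells lacking enzyme for full effect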
#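 Assay system: in-house recombinant HK5 (HKDC1) enzyme. Input: HKDC1 at 5 µg/mL. Medium: Tris pH 8.0 buffer with MgCl2, Tween-20, BSA, BME. Dosing: single 20 µM dose. Schedule: 90 min reaction incubation at room temperature, dark. Signal: resazurin-to-resorufin fluorescence via G6PDH and diaphorase coupling, 525/613 nm. Controls: DMSO-enzyme wells negative, buffer-substituted wells positive.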
# Diaphorase inh: inhibits diaphorase or chemically oxidizes, flagging diaphorase assay artifacts. diaphorase resazurin-to-resorufin fluorescence, NADH, 16 min; bacterial (C. kluyveri) enzyme, not human. inhibition, % at 20 µM. hit rate 0.69% among 190,000. AID 1217;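 active = primary screen inhibition at 20 µM above a set limit, cut at about 50% in these data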;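 note: plate controls were DMSO with full reaction for no effect and wells lacking NADH for full effect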
#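 controls = No-NADH positive control and DMSO neutral control | system = Clostridium kluyveri diaphorase enzyme | timing = reaction incubation of 16 min at room temperature | signal = resorufin fluorescence 544/590 nm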
# p97 ATPase inh: inhibitors of human p97 ATPase. AID 1481. hit rate 0.42% among 220,000. inhibition, % at 8 µM. P55072. recombinant p97 ATPase, Kinase-Glo ATP luminescence, 3 h; in the data active = inhibition above about 15%;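 note: 0% = DMSO vehicle and 100% = wells lacking enzyme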
# Target sequence (P55072 whole entry, looked up): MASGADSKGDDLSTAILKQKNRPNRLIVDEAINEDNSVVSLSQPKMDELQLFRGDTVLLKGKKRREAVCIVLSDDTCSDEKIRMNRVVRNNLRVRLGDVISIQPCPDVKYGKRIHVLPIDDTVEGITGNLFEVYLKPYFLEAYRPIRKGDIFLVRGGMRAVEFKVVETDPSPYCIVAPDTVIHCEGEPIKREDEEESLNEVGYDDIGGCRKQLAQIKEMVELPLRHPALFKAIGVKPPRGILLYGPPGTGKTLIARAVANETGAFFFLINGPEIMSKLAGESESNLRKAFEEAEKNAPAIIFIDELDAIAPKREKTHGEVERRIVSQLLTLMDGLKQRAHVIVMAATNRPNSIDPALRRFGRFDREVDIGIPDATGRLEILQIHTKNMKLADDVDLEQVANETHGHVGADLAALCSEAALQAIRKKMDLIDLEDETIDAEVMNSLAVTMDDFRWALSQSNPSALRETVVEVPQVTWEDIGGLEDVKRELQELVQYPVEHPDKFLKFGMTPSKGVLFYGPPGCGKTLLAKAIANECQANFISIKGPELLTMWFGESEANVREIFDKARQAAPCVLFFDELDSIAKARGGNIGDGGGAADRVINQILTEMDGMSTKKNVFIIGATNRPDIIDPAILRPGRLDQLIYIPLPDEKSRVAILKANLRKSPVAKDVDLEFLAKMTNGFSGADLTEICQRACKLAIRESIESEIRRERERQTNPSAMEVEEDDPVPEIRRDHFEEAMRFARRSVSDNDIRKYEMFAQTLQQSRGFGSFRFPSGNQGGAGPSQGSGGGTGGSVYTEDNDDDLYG
# SUMO HTRF inh: blocks human SUMOylation mediated by UBC9; P63279; inhibition, % at 35 µM; HTRF SUMOylation assay, SAE1/SAE2 + UBC9, in vitro; hit rate 0.36% among 290,000; in the data active = inhibition above about 50%, passing the limit was not always enough; inconclusive = no clear call, values can overlap the other calls
# p97 inh conf: confirmation of human p97 ATPase inhibitors; shares compounds with p97 ATPase inh; recombinant p97 ATPase, Kinase-Glo ATP luminescence; inhibition, % at 8 µM; hit rate 44% among 760; AID 1517;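 active = percent inhibition of p97 ATPase above a set limit, the primary screen's mean plus 3 SD, cut at about 15% in these data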;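 note: 0% = DMSO wells and 100% = wells lacking p97 protein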
# Numbers without * were called inactive; ? = inconclusive; . = not tested or not shown.
SMILES,G6PDH counter,HKDC1 inhibitor,Diaphorase inh,p97 ATPase inh,SUMO HTRF inh,p97 inh conf
Cc1ccc(C(=O)N/C(=C/c2cccnc2)C(=O)N2CCCCCC2)cc1,.,0,.,.,8,.
C[n+]1cccc2cccc([O-])c21,.,26,.,37*,98,20*
O=C(NCCCO)Nc1ccc2nc(-c3ccco3)c(-c3ccco3)nc2c1,29,.,60*,25*,93*,23*
CCOC(=O)C1=C(c2ccccc2)NC(=O)NC1c1cc(Cl)c(O)c(OC)c1 (centres undefined),10,17,14,-4,8,.
Cc1csc2c(=O)sc(NC(=O)c3cccs3)nc12,.,3,.,34*,27,28*
C=CCn1c(NC(=O)c2ccccc2Cl)c(C#N)c2nc3ccccc3nc21,46,12,4,43*,.,28*
CCOC(=O)c1ccc(NC(=O)CSc2nc(=O)n(CCN3CCOCC3)c3c2CCC3)cc1,.,8,.,.,.,.
Cc1[nH][nH]c(=O)c1C(c1c(C)[nH][nH]c1=O)c1cn(Cc2ccccc2Cl)c2ccccc12,16,6,49,20*,70*,20*
CC/C(=C\C(=O)c1ccncc1)Nc1ccc(O)cc1,11,-1,1,21*,14,8
O=C(OCC(=O)N1CCCC1)c1cc(Cl)ccc1[N+](=O)[O-],.,-5,.,.,4,.
CCN(CC)c1cccc(OC2=NS(=O)(=O)c3ccccc32)c1,23,1,7,19*,13,9
COc1ccc(N(C)C(=O)Nc2ccc3nsnc3c2)cc1,22,3,62*,32*,103,8
Cc1sc(NC(=O)c2ccco2)c(CN2CCN(Cc3ccccc3)CC2)c1C,-1,3,11,0,-5,.
O=C(N/N=C/c1ccc(O)cc1)c1ccncc1,.,-1,.,.,16,.
CCN(CC(=O)Nc1ccc(NC(C)=O)cc1)C(=O)c1ccc(=O)n(C)n1,.,0,.,.,.,.
O=C(Cn1c(-c2ccccc2)noc1=O)Nc1ccc(N2CCCCCC2)cc1,1,3,24,16*,-9,3
Nn1cnnc1N/N=C\c1ccc(-c2ccccc2[N+](=O)[O-])o1,19,-2,88*,27*,98*,7
COC(=O)c1sc(-c2cccs2)cc1NC(=O)/C=C/C(=O)O,.,3,.,25*,4,23*
O=c1[nH]c(CN2CCCCC2)nc2ccccc12,2,-4,-2,25*,-14,3
Cn1ccs/c1=N\S(=O)(=O)c1ccc(F)cc1,5,-2,0,18*,3,1
CC1=NN(c2ccc(Cl)cc2)C(=O)C1C(c1ccccc1O)c1c(C)[nH]n(-c2ccc(Cl)cc2)c1=O (centres undefined),-5,13,23,32*,70,8
CC(=O)Nc1ccc2c(c1)OCCO2,4,-3,8,63*,27,5
Cc1ccc2cc(CN(c3ccccc3C)S(=O)(=O)c3ccccc3)c(=O)[nH]c2c1,.,-3,.,.,-2,.
O=C(NNc1cc(N2CCOCC2)nc(N2CCOCC2)n1)c1ccc([N+](=O)[O-])cc1,44,19,39,22*,.,7
CCOc1ccc(Br)cc1S(=O)(=O)N1CCCN(C)CC1,.,-7,.,.,4,.
SMILES,G6PDH counter,HKDC1 inhibitor,Diaphorase inh,p97 ATPase inh,SUMO HTRF inh,p97 inh conf
CCOc1cc(C2Nc3cccc4cccc(c34)N2)ccc1O,10,20,37,7,30,.
Cc1ccc(N(CC(=O)NCc2ccccc2)C(=O)CCC(=O)Nc2ccccn2)cc1C,.,-5,.,.,-16,.
O=C1/C(=C/c2ccco2)SC(=S)N1c1cccnc1,.,24,.,18*,84*,14
S=c1[nH]nc(-c2ccc(Cl)cc2)n1/N=C/c1ccco1,.,-1,.,0,9,.
Cc1cc(=O)n2[nH]c(-c3ccsc3-n3c(C)ccc3C)cc2n1,.,13,.,23*,65*,12
O=c1cc(N=Nc2ccc(Cl)cc2)[nH]c(=O)[nH]1,.,18,.,28*,14,15*
COC(=O)[C@]12C(=O)C(C)=C(O)[C@@]1(C)C(C)=CC1[C@@]34CC[C@@H](OC(C)=O)C(C)(C)C3C(C[C@]12C)OC4=O (some centres undefined),.,-8,.,.,18,.
COc1ccc2ccc3c(c2c1)N=CC1(O3)N(C)c2ccccc2C1(C)C (centres undefined),25,16,45,16*,42,8
Cc1ccccc1C1=C/C(=C(\SS/C(C(=O)c2ccc(OCC(=O)O)c(Cl)c2Cl)=C2\C=C(c3ccccc3C)SS2)C(=O)c2ccc(OCC(=O)O)c(Cl)c2Cl)SS1,.,-29,.,.,.,.
Cc1c(C(=O)OCC(=O)Nc2ccc(S(N)(=O)=O)cc2)oc2c1ccc1ccccc12,1,1,-14,16*,30,8
CCC(CC)c1nn2c(N)c(/C=C3\C(C)=Nc4ccccc43)c(=O)nc2s1,.,2,.,24*,12,25*
Cc1nn(-c2cccc(Cl)c2)c2c1C(c1cccnc1)C(C#N)=C(N)O2 (centres undefined),5,6,20,16*,12,9
Cc1cccc(NC(=O)c2sc(NC(=O)c3ccco3)c(C#N)c2C)c1C,4,-5,20,16*,26,10
C=CCNC(=O)CN1N=C(c2ccc(C)cc2)CCC1=O,.,-6,.,.,26,.
COc1ccc(C(=O)Nc2ccc3c(c2)C(=O)c2ccccc2C3=O)cc1OC,1,9,20,1,-8,.
COc1ccc(/C=C(\C#N)c2nc3ccccc3[nH]2)cc1O,.,-9,.,.,21,.
CSCCC(NS(=O)(=O)c1ccc(Cl)cc1)C(=O)OCC(=O)NC12CC3CC(CC(C3)C1)C2 (centres undefined),4,7,23,22*,-14,-2
C=CCN1C(=O)N(/C=C/C)c2cccc3cccc1c23,-30,15,35,15*,94,6
CC1CC(C)(C)NC(=S)N1CCC(=O)N1CCN(c2ccccc2)CC1 (centres undefined),11,-5,-4,15*,-6,3
COc1ccc(-c2nc(-c3cccs3)c(-c3cccs3)[nH]2)cc1O,4,3,42,15*,-3,26*
CC(=O)C1=C(C)OC2(O)c3ccccc3C(=O)C12O (centres undefined),.,-7,.,20*,.,8
O=S(=O)(c1ccc2ccccc2c1)N1CCOCC1,.,-1,.,.,8,.
Cc1csc2c(=O)sc(NC(=O)c3ccco3)nc12,.,-4,.,11,-3,.
O=C(NCCc1ccc(C(F)(F)F)cc1)c1ccc(Cl)nc1,.,-3,.,.,-18,.
O=C(NN=Cc1ccc(O)cc1)C(=O)NN=Cc1ccc(O)cc1,.,-4,.,.,.,.
CCn1c(C)nc2cc(C(=O)NNC(=O)CN(C)S(=O)(=O)c3ccc(NC(C)=O)cc3)ccc21,.,-8,.,.,.,.
C=CCNC(=O)CN1C(=O)c2cccc3cccc1c23,.,7,.,.,21,.
